In ChEMBL document CHEMBL2417464, “Design and synthesis of novel quinazoline nitrogen mustard derivatives as potential therapeutic agents for cancer” (Eur J Med Chem, 2013):
Active and inactive are the calls of the source. The calls are words filed in the database; no cut-off is given here.

What was measured:
[1] = tested on: HepG2; experiment: Cytotoxicity against human HepG2 cells after 72 hrs by MTT assay; format: functional, cell-based; settings: HepG2, 72 h
[2] = tested on: MCF7; experiment: Cytotoxicity against human MCF7 cells after 72 hrs by MTT assay; format: functional, cell-based; settings: MCF7, 72 h
[3] = tested on: A549; experiment: Cytotoxicity against human A549 cells after 72 hrs by MTT assay; format: functional, cell-based; settings: A549, 72 h
[4] = tested on: DU-145; experiment: Cytotoxicity against human DU145 cells after 72 hrs by MTT assay; format: functional, cell-based; settings: DU-145, 72 h
[5] = Cytotoxicity against human SH-SY5Y cells after 72 hrs by MTT assay; format: functional, cell-based
[6] = tested on: Mus musculus; experiment: Toxicity in nude mouse transfected with human HepG2 cells assessed as decrease in body weight at 20 mg/kg, iv administered from day 9 every other day for 7 times relative to negative control; format: organism-based; set-up: dose 20 mg/kg, route intravenous; settings: in vivo
Summary of the method: (§1)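 HepG2 tumor-bearing mice (18–22 g, tumors 140–160 mg, 7–14 days post-inoculation). Dosing i.v. every other day, 7 doses, at 10 or 20 mg/kg; sorafenib and vehicle controls given identically. Body weight recorded every two days; mean change compared with vehicle group.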

[7] = tested on: HepG2; experiment: Antitumor activity against human HepG2 cells transfected in nude mouse assessed as tumor growth regression at 10 mg/kg, iv administered from day 9 post-infection every other day for 7 times relative to negative control; format: functional
Summary of the method: (§2)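 HepG2 xenograft in mice, started 7–14 days after tumor cell inoculation (mice 18–22 g, tumors 140–160 mg). Dosing i.v. every other day, 7 doses, at 10 or 20 mg/kg; sorafenib and vehicle controls given the same way. Tumor dimensions recorded every two days. Growth regression expressed relative to vehicle control.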

[8] = Cytotoxicity against human GES-1 cells after 48 hrs by MTT assay; format: cell-based; settings: GES1, 48 h
[9] = tested on: HepG2; experiment: Antitumor activity against human HepG2 cells transfected in nude mouse assessed as tumor growth regression at 20 mg/kg, iv administered from day 9 post-infection every other day for 7 times relative to negative control; format: functional; summary of the method: as §2
[10] = tested on: HepG2; experiment: Induction of apoptosis in human HepG2 cells assessed as late apoptotic cells at 6 uM after 48 hrs by Annexin V-FITC/propidium iodide staining-based flow cytometry (reference value: 2.13%); format: functional
[11] = tested on: HepG2; experiment: Cell cycle arrest in human HepG2 cells assessed as decrease in G1 phase accumulation at 2 to 4 uM after 48 hrs by propidium iodide staining-based flow cytometry; format: functional
Summary of the method: (§3)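 HepG2 seeded 3 × 10⁵/well, 24 h, then exposed to a range of concentrations for 48 h. Cells fixed in ice-cold 70% ethanol ≥24 h, PBS-washed, RNase A treated, PI-stained 30 min at 4 °C in the dark. DNA content by flow cytometry gives G1, S, G2/M and sub-G1 fractions; mean of three independent determinations.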

[12] = tested on: Mus musculus; experiment: Toxicity in nude mouse transfected with human HepG2 cells assessed as change in body weight at 10 mg/kg, iv administered from day 9 every other day for 7 times relative to negative control; format: organism-based; set-up: dose 10 mg/kg, route intravenous; settings: in vivo; summary of the method: as §1
[13] = tested on: HepG2; experiment: Induction of apoptosis in human HepG2 cells assessed as early apoptotic cells at 2 uM after 48 hrs by Annexin V-FITC/propidium iodide staining-based flow cytometry (reference value: 0.86%); format: functional
[14] = tested on: HepG2; experiment: Induction of apoptosis in human HepG2 cells assessed as early apoptotic cells at 6 uM after 48 hrs by Annexin V-FITC/propidium iodide staining-based flow cytometry (reference value: 0.86%); format: functional
[15] = tested on: HepG2; experiment: Cell cycle arrest in human HepG2 cells assessed as increase in S phase accumulation after 48 hrs by propidium iodide staining-based flow cytometry; format: functional; summary of the method: as §3
[16] = tested on: HepG2; experiment: Cell cycle arrest in human HepG2 cells assessed as increase in G2/M phase accumulation after 48 hrs by propidium iodide staining-based flow cytometry; format: functional; summary of the method: as §3
[17] = tested on: HepG2; experiment: Induction of apoptosis in human HepG2 cells after 48 hrs by Annexin V-FITC/propidium iodide staining-based flow cytometry; format: functional, cell-based
[18] = tested on: HepG2; experiment: Induction of apoptosis in human HepG2 cells assessed as late apoptotic cells at 4 uM after 48 hrs by Annexin V-FITC/propidium iodide staining-based flow cytometry (reference value: 2.13%); format: functional
[19] = tested on: HepG2; experiment: Cell cycle arrest in human HepG2 cells assessed as increase in G2/M phase accumulation at 2 to 4 uM after 48 hrs by propidium iodide staining-based flow cytometry; format: functional; summary of the method: as §3
[20] = tested on: HepG2; experiment: Cell cycle arrest in human HepG2 cells assessed as increase in sub G1 phase accumulation after 48 hrs by propidium iodide staining-based flow cytometry; format: functional; summary of the method: as §3
[21] = tested on: HepG2; experiment: Cell cycle arrest in human HepG2 cells assessed as increase in S phase accumulation at 2 to 4 uM after 48 hrs by propidium iodide staining-based flow cytometry; format: functional; summary of the method: as §3
[22] = tested on: HepG2; experiment: Induction of apoptosis in human HepG2 cells assessed as late apoptotic cells at 2 uM after 48 hrs by Annexin V-FITC/propidium iodide staining-based flow cytometry (reference value: 2.13%); format: functional
[23] = tested on: HepG2; experiment: Induction of apoptosis in human HepG2 cells assessed as early apoptotic cells at 4 uM after 48 hrs by Annexin V-FITC/propidium iodide staining-based flow cytometry (reference value: 0.86%); format: functional

SMILES	IC50 [1] [µM]	IC50 [2] [µM]	IC50 [3] [µM]	IC50 [4] [µM]	IC50 [5] [µM]	further results
COc1cc2ncnc(Nc3cccc(N(CCCl)CCCl)c3)c2cc1OC(C)=O	29.1	39.9	39.1	21.6	24	
COCCOc1cc2ncnc(Nc3cccc(N(CCCl)CCCl)c3)c2cc1OCCOC	33.5	> 100	77.4	> 100	16.9	
CNC(=O)c1cc(Oc2ccc(NC(=O)Nc3ccc(Cl)c(C(F)(F)F)c3)cc2)ccn1 [SORAFENIB]	8.42	11.3	27.7	24.9	19.5	Activity [6]: Toxic; TGI [7]: Active; IC50 [8]: 15.8 µM; TGI [9]: Active
COc1cc2ncnc(Nc3cccc(N(CCCl)CCCl)c3)c2cc1OCCCN1CCOCC1	3.06	10.5	6.71	20	8.6	Activity [10]: 57.7%; Activity [11]: Active; Activity [12]: Non-toxic; Activity [6]: Toxic; Activity [13]: 4.58%; Activity [14]: 17.9%; Activity [15]: Dose-dependent effect; Activity [16]: Dose-dependent effect; Activity [17]: Dose-dependent effect; Activity [18]: 32.13%; Activity [19]: Active; Activity [20]: Dose-dependent effect; Activity [21]: Active; Activity [22]: 6.64%; inhibition in vivo at 10 mg/kg ([7]; HepG2, 216 h, read-out: TGI): 26.5%; Activity [23]: 9.26%; inhibition in vivo at 20 mg/kg ([9]; HepG2, 216 h, read-out: TGI): 47.3%
COc1cc2ncnc(Nc3ccc(N(CCCl)CCCl)cc3)c2cc1OC(C)=O	47.1	28.9	28.8	49.2	17.4	
COc1cc2ncnc(Nc3ccccc3N(CCCl)CCCl)c2cc1OC	77.2	89.2	81.5	> 100	22.6	
COc1cc2ncnc(Nc3cccc(N(CCCl)CCCl)c3)c2cc1OC	17.4	> 100	> 100	> 100	12.4	
COc1cc2ncnc(Nc3cccc(N(CCCl)CCCl)c3)c2cc1O	23.3	67.4	33	41.5	21.1	
COc1cc2ncnc(Nc3ccccc3N(CCCl)CCCl)c2cc1OC(C)=O	48.4	57.1	62.9	99.4	28.2	
COc1cc2ncnc(Nc3ccc(N(CCCl)CCCl)cc3)c2cc1OC	29.9	51.1	> 100	> 100	7.36	
COCCOc1cc2ncnc(Nc3ccc(N(CCCl)CCCl)cc3)c2cc1OCCOC	85	> 100	> 100	> 100	13.2	
COc1cc2ncnc(Nc3ccc(N(CCCl)CCCl)cc3)c2cc1OCCCN1CCOCC1	12.2	55	27.7	16.9	20.7	
COc1cc2ncnc(Nc3ccc(N(CCCl)CCCl)cc3)c2cc1O	46.7	41.9	53.4	75.2	43.9	
COCCOc1cc2ncnc(Nc3ccccc3N(CCCl)CCCl)c2cc1OCCOC	11.3	97.7	33.1	> 100	45.8	
